Screening data deposited in PubChem BioAssay by several laboratories.
Most compounds without a hit are left out; they make up all but 12% or so of the library.
CHOP inh: inhibitors of CHOP promoter induction, primary screen, cell-based, unfolded protein response, luciferase reporter | CHO-K1 CHOP-promoter luciferase, tunicamycin-induced, 15-18 h | inhibition, % at 10 µM | 3.8% of 220,000 active | AID 2732, 2010;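 active = compounds that reduced the stress-induced luciferase reporter signal by more than about 70% of percent inhibition, limit read from the data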;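 also: 0% = tunicamycin plus vehicle and 100% = wells without tunicamycin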
L major viab: Leishmania major promastigote growth inhibition, primary screen | Leishmania major promastigotes, resazurin fluorescence viability | inhibition, % at 10 µM | 9% of 200,000 active;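 also: promastigotes grown with compound for 44 hours at 28 °C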
Arbovirus anti: antivirals against arbovirus infection, primary screen, cell-based, full library, 10K replicate subset; inhibition, % at 10 µM; AID 1251, 2008; 0.37% of 200,000 active; arbovirus infection cell-based antiviral screen; in the data active = inhibition above about 30%
Rad51 HR inh: human RAD51 strand exchange inhibitors, primary screen, biochemical, fluorescence | 0.085% of 200,000 active | AID 1385, 2008 | inhibition, % at 10 µM | DNA repair protein RAD51 homolog 1 (Homo sapiens), Q06609 | hRad51 DNA strand exchange, fluorescence dequenching;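 active = inhibition above 40% at the single screening dose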;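 also: 0% = DMSO control wells and 100% = blanks with heterologous ssDNA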
Target sequence (Q06609 whole entry, looked up): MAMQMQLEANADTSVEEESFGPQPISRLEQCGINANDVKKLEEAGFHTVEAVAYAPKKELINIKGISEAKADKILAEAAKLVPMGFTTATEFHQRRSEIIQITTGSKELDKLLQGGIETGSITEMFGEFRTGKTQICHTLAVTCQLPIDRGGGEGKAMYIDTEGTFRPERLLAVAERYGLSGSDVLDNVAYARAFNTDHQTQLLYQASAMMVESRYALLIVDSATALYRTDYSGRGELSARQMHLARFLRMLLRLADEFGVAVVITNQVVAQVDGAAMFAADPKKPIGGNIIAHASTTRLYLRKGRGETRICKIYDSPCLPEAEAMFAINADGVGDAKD
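Assay system: Human Rad51 nucleoprotein filaments preassembled on unlabelled ssDNA | Reagent: Donor/quencher-labelled 47-bp dsDNA substrate | Doses: One concentration, 10 µM final | Times: 37 °C 15-min filament assembly, 30-min compound preincubation, 15-min exchange | Technique: Fluorescein emission 520 nm, excitation 485 nm | Benchmarks: Plate control and blank wells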
Wee1 stabilizer: Wee1 degradation inhibitors, primary screen, cell-based, HeLa, Wee1K328M-luciferase, luminescence; Wee1-like protein kinase (Homo sapiens), P30291; HeLa Luc-Wee1K328M stability; 100% = proteasome inhibitor MG132 effect; reporter increase, % at 5 µM; 1.2% of 220,000 active; AID 1321, 2008;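 active = activation above the mean of all tested compounds plus 3 SD, set per screening run, cut at about 8.8% in these data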;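 also: cells exposed to compound for 20 h before luminescence read; 0% = DMSO alone and 100% = MG132 at 30 µM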
PKD1 inh: inhibitors of human PKD1 kinase, biochemical, fluorescence polarization; 0.056% of 200,000 active; Serine/threonine-protein kinase D1 (Homo sapiens), Q15139; PKD1 kinase fluorescence polarization assay; inhibition, % (no concentration beside the values)
Active calls of the source: *; / = not tested or not shown. Rule as the data show it, unless noted: active = inhibition above about 50%; inactive = the rest.

SMILES	CHOP inh	L major viab	Arbovirus anti	Rad51 HR inh	Wee1 stabilizer	PKD1 inh
Cc1c(Nc2cc(N3CCOCC3)c3nonc3c2[N+](=O)[O-])c(=O)n(-c2ccccc2)n1C	-4	5	3	-4	-3	-4
CCCn1cc(CN2CCC(N3CCC(C(=O)N4CCOCC4)CC3)CC2)c(C)n1	9	/	/	4	2	/
CC1(C)Cc2ccccc2C(/C(=N/O)C(N)=O)=N1	9	61*	3	-4	0	2
O=c1cc(CSc2nc(NCc3ccccc3)c3ccccc3n2)nc2ccc(Cl)cn12	-1	13	17	5	0	-7
O=C(CCn1c(=O)sc2ccccc21)NCc1ccco1	-14	-4	4	-3	-1	-2
COc1cc(C(=O)N=c2sc3ccccc3n2C)cc(OC)c1OC	-9	31	-4	-10	-2	1
COc1ccc(/C=C/C(=O)NC(CCSC)C(=O)O)cc1 (configuration not stated)	-15	1	-3	-3	-3	0
COc1ccccc1N(CC(O)Cn1ccnc1C)S(=O)(=O)c1ccccc1 (configuration not stated)	25	13	7	2	2	-11
CC(c1ccc(F)cc1)n1c(-c2cccs2)n[nH]c1=S (configuration not stated)	2	-4	6	-7	-1	-1
Cc1ccc(NC(=O)C2CCN(c3cnccn3)CC2)cc1	-17	78*	-3	-9	-1	0
Cc1ccc(Cn2ccc(-c3cnc(-c4ccccc4)s3)n2)cc1	87*	8	-8	7	-3	-4
CCOc1cc(/C=N/NC(=O)c2ccc(CN3CCOCC3)cc2)ccc1OCc1ccccc1	59	98*	-12	6	-4	1
Cc1ccc(-n2c(CCc3ccccc3)nnc2SCC(=O)NCc2ccccc2)cc1C	85*	54*	-2	-2	-2	-1
CCOc1ncccc1C(=O)OCC(=O)c1c(N)n(C)c(=O)n(C)c1=O	86*	-7	6	-1	-1	14
Cn1c(SCCS(=O)(=O)c2ccc(Cl)cc2)nnc1-c1ccccc1	19	100*	0	0	0	12
CCN(CC)C(=O)CN(c1ccc(F)c(Cl)c1)S(C)(=O)=O	76*	0	0	-16	0	-6
Cc1ccccc1-n1c(SCC(=O)NCc2cccs2)nc2ccccc2c1=O	-1	47	8	5	-2	4
C(=C\c1nnc(-c2cccs2)o1)/c1ccccc1	-10	0	27	1	4	2
O=C(N/N=C/c1cccc(F)c1)c1ccc(Cl)cc1	35	-3	-6	/	-1	-9
CCN1CCN(C(=S)c2ccc([N+](=O)[O-])cc2)CC1	-8	58*	4	-10	4	3
CC(/C=C/c1ccc(N(C)C)cc1)=N\N=C1\NC(=O)CC(C(=O)Nc2ccccc2)S1 (configuration not stated)	-4	9	13	-52	3	-10
CCCCOc1ccc(C(=O)N/N=C/c2cn[nH]c2-c2ccc(OC)c(OC)c2)cc1	7	7	21	-9	-1	7
Cc1cccc(C)c1NC(=O)CNC(=O)CCC(=O)c1cccs1	-1	18	0	3	2	-6
Cc1cc(C(=O)CN2C(=O)NC3(CCCCC3)C2=O)c(C)n1Cc1ccc2c(c1)OCO2	63	31	-16	-3	9.2*	3
CCCCNc1nnc(SCC(=O)c2c[nH]c3ccccc23)s1	23	67*	11	-8	-2	-10
SMILES	CHOP inh	L major viab	Arbovirus anti	Rad51 HR inh	Wee1 stabilizer	PKD1 inh
O=C(NC1CCN(C(=S)NCCc2ccccc2)CC1)C1CC1	5	-1	24	5	-4	-5
Cc1cccc(OCC(=O)NNC(=O)c2cc3ccccc3oc2=O)c1	-2	-4	-5	5	-2	-2
COc1ccc2c(c1)CCc1c(C(=O)N(C)c3ccccc3)noc1-2	-24	19	-6	6	-2	-8
O=C(Nc1nnc(SCc2ccc(F)cc2)s1)c1ccc2ncsc2c1	73*	10	-8	-2	-2	-3
CCn1c(/C=C/c2ccccc2)nc2ccccc21	13	77*	-9	-8	-2	9
CCCCNC(=O)N(O)C1N(CCCC)C(=O)N(CC(=O)OC)C1(C)C (configuration not stated)	-13	0	1	-6	0	-7
CC(C(=O)N1CCN=C1c1ccccc1)N1C(=O)c2ccccc2C1=O (configuration not stated)	7	/	/	7	6	/
O=c1oc2ccccc2c(NC(c2ccccc2)c2ccccc2)c1[N+](=O)[O-]	47	1	5	3	-3	-1
O=C(OCC(=O)c1c[nH]c2ccccc12)c1ccco1	12	-7	-2	16	2	11
Cc1c(Cl)cnc(NC(=O)COC(=O)c2ccc3ncsc3c2)c1Cl	37	62*	0	-46	0	2
CC(=O)NC1=C(N(C)C2CCS(=O)(=O)C2)C(=O)c2ccccc2C1=O (configuration not stated)	75*	19	-31	-4	6	1
O=C(NC1CCCC1)c1cccc(NC(=O)c2ccco2)c1	-7	86*	-8	-3	0	-8
COc1ccc2cnn(CCOc3ccccc3)c(=O)c2c1OC	42	87*	-7	1	2	2
CC(C)c1ccc(S(=O)(=O)c2cc3cc(Br)ccc3oc2=O)cc1	89*	-6	-2	0	-3	4
CN(C)c1ccc(/C=C/C#N)cc1	5	/	/	/	3	/
COCCN=c1scc(-c2ccccc2)n1/N=C/c1c[nH]c2ccccc12	73*	13	-30	5	-2	-2
Cc1ccc(-c2noc(CN(C(=O)c3cccc(Br)c3)C(C)C)n2)cc1	71*	1	19	-1	-1	19
Nc1nc(Cl)cc(N2CCC(c3cc(-c4ccc(Cl)cc4Cl)n[nH]3)CC2)n1	89*	17	-45	-5	2	-7
Cc1c(Cl)cccc1N=Cc1ccc([N+](=O)[O-])s1	61	101*	-31	-9	0	6
O=C(CSc1nccc(=O)[nH]1)NCc1ccco1	-1	/	/	-10	5	/
CCCCCn1c(SCc2cccc(C)c2)nc2c1c(=O)[nH]c(=O)n2C	92*	/	-4	1	/	/
Cc1nn(-c2ccccc2)c(C)c1-c1nnc(-c2c(C)nn(-c3ccccc3)c2C)o1	8	/	/	-4	-3	/
S=C(NCc1ccc(Cl)cc1)N1CCN(c2ccccn2)CC1	1	-7	-4	0	4	6
